Laboratory results as given in article PMC9780517 (Experimental and Therapeutic Medicine, 2022).
“Also recorded” adds a separate entry of the source.

Assays:
[1] = after intravenous administration; cited from earlier work
[2] = test system: hiPSC-CMs; experiment: Myocardial cell activity; assay type: cell-based, human; conditions: for Effect on Ampl (cell activity / cell viability) / Effect on BPM (beats per minute): concentration relative to ETPC
How it was run: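 Human iPSC-derived cardiomyocytes (mostly ventricular; four batches) were grown 14-21 days on fibronectin-coated impedance/field-potential sensor plates at 37°C, 5% CO2. The medium was changed on dosing day, and test compound was added 3-4 h later, with 0.1% DMSO as control. Reads were taken every 30 min for 2 h, then every 2 h for >24 h. There were 3-4 concentrations, triplicate wells each. Ampl and BPM were normalized to pre-dose values.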

[3] = test system: hiPSC-CMs; experiment: Field potential; assay type: cell-based, human; conditions: for FPDc prolongation (in words): concentration relative to ETPC
[4] = ref 21 (Blinova et al); cited from earlier work

Row | SMILES | Effect on Ampl (cell activity / cell viability) [2] | Effect on BPM (beats per minute) [2] | Arrhythmia-like waveforms (in words) [3] | other results
1 | CCCCc1oc2ccccc2c1C(=O)c1cc(I)c(OCCN(CC)CC)c(I)c1 [Amiodarone] | decreased the cell activity of cardiomyocytes at concentrations greater than ETPC | decreased BPM at a concentration greater than ETPC |  | TdP incidence [1]: ~ 15%
2 | COc1ccc(CCN2CCC(Nc3nc4ccccc4n3Cc3ccc(F)cc3)CC2)cc1 [Astemizole] | decreased the activity of cardiomyocytes at a concentration higher than ETPC | decrease BPM | caused arrhythmia-like waveforms | 
3 | CN1CCN(CCCCN2C(=O)CN(/N=C/c3ccc(-c4ccc(Cl)cc4)o3)C2=O)CC1 [Azimilide] |  |  | induce arrhythmia-like waveforms | FPDc prolongation (in words) [3]: FPDc prolongation at concentrations lower than ETPC
4 | CC(C)COCC(CN(Cc1ccccc1)c1ccccc1)N1CCCC1 (stereo not drawn) [Bepridil] |  |  | induce arrhythmia-like waveforms | Concentration at which arrhythmia-like waveforms were observed [3]: 312.5 times of the ETPC; FPDc prolongation (in words) [3]: not induce FPDc prolongation; also recorded: no FPDc prolongation was observed; Predicted risk, LR model of Blinova et al [4]: low-risk
5 | CN(C)CCCN1c2ccccc2Sc2ccc(Cl)cc21 [Chlorpromazine] | decreased the activity of cardiomyocytes at a concentration higher than ETPC | decrease BPM |  | Predicted risk, LR model of Blinova et al [4]: low-risk
6 | COc1cc(N)c(Cl)cc1C(=O)NC1CCN(CCCOc2ccc(F)cc2)CC1OC (stereo not drawn) [Cisapride] | decreased the activity of cardiomyocytes at a concentration higher than ETPC | decrease BPM |  | 
7 | CC[C@H]1OC(=O)[C@H](C)[C@@H](O[C@H]2C[C@@](C)(OC)[C@@H](O)[C@H](C)O2)[C@H](C)[C@@H](O[C@@H]2O[C@H](C)C[C@H](N(C)C)[C@H]2O)[C@](C)(OC)C[C@@H](C)C(=O)[C@H](C)[C@@H](O)[C@]1(C)O [Clarithromycin] | decreased the activity of cardiomyocytes at a concentration higher than ETPC | decrease BPM |  | FPDc prolongation (in words) [3]: no FPDc prolongation was observed; also recorded: FPDc showed shortening; FPDc prolongation at the highest concentration ([3]; highest concentration of 100 µM, repeated in triplicate): no FPDc prolongation was observed
8 | CN1CCN(C2=Nc3cc(Cl)ccc3Nc3ccccc32)CC1 [Clozapine] |  |  | caused arrhythmia-like waveforms | Concentration at which FPDc prolongation was observed [3]: 42 % of the ETPC
9 | COc1ccc([C@@H]2Sc3ccccc3N(CCN(C)C)C(=O)[C@@H]2OC(C)=O)cc1 [Diltiazem] | decreased the activity of cardiomyocytes at a concentration higher than ETPC | BPM was decreased |  | 
10 | CC(C)N(CCC(C(N)=O)(c1ccccc1)c1ccccn1)C(C)C (stereo not drawn) [Disopyramide] | decreased cell activity at concentrations less than ETPC |  | induce arrhythmia-like waveforms | FPDc prolongation (in words) [3]: FPDc prolongation at concentrations lower than ETPC
11 | CN(CCOc1ccc(NS(C)(=O)=O)cc1)CCc1ccc(NS(C)(=O)=O)cc1 [Dofetilide] |  |  | no arrhythmia-like events were observed; also recorded: No arrhythmia-like waveforms were observed | Concentration at which arrhythmia-like waveforms were observed [3]: > 150 times of the ETPC; FPDc prolongation (in words) [3]: FPDc prolongation at concentrations higher than ETPC; Beating of the cells at the maximum concentration ([2]; 0.3 µm (150 times of the ETPC)): cells stopped beating
12 | O=c1[nH]c2ccccc2n1CCCN1CCC(n2c(=O)[nH]c3cc(Cl)ccc32)CC1 [Domperidone] |  |  | caused arrhythmia-like waveforms | 
13 | O=C(CCCN1CC=C(n2c(=O)[nH]c3ccccc32)CC1)c1ccc(F)cc1 [Droperidol] | decreased the activity of cardiomyocytes at a concentration higher than ETPC | decrease BPM | caused arrhythmia-like waveforms | 
14 | O=C(NCC1CCCCN1)c1cc(OCC(F)(F)F)ccc1OCC(F)(F)F (stereo not drawn) [Flecainide] |  |  |  | Concentration at which arrhythmia-like waveforms were observed [3]: 1.33 times of the ETPC
15 | CCCCCCCN(CC)CCCC(O)c1ccc(NS(C)(=O)=O)cc1 (stereo not drawn) [Ibutilide] | decreased cell activity at concentrations less than ETPC | BPM decrease at concentrations less than ETPC | induce arrhythmia-like waveforms | Concentration at which arrhythmia-like waveforms were observed [3]: 10 % of the ETPC; FPDc prolongation (in words) [3]: FPDc prolongation at concentrations lower than ETPC
16 | CCOC(=O)N1CCC(=C2c3ccc(Cl)cc3CCc3cccnc32)CC1 [Loratadine] | decreased the activity of cardiomyocytes at a concentration higher than ETPC |  |  | 
17 | CCC(=O)C(CC(C)N(C)C)(c1ccccc1)c1ccccc1 (stereo not drawn) [Methadone] | decreased the cell activity of cardiomyocytes at concentrations greater than ETPC | decreased BPM at a concentration greater than ETPC |  | 

Row | SMILES | Effect on Ampl (cell activity / cell viability) [2] | Effect on BPM (beats per minute) [2] | Arrhythmia-like waveforms (in words) [3] | other results
18 | COCCc1ccc(OCC(O)CNC(C)C)cc1 (stereo not drawn) [Metoprolol] | decreased the activity of cardiomyocytes at a concentration higher than ETPC | BPM was decreased |  | Concentration at which FPDc prolongation was observed [3]: 6 % of the ETPC
19 | Cc1cccc(C)c1OCC(C)N (stereo not drawn) [Mexiletine] | decreased the activity of cardiomyocytes at a concentration higher than ETPC | BPM was decreased |  | Concentration at which FPDc prolongation was observed [3]: 1.2 times of the ETPC
20 | COc1c(N2C[C@@H]3CCCN[C@@H]3C2)c(F)cc2c(=O)c(C(=O)O)cn(C3CC3)c12 [Moxifloxacin] |  | decreased BPM at a concentration greater than ETPC |  | 
21 | NC(=O)c1cccnc1 [Nicotinamide] | decreased the cell activity of cardiomyocytes at concentrations greater than ETPC | decreased BPM |  | 
22 | COC(=O)C1=C(C)NC(C)=C(C(=O)OC)C1c1ccccc1[N+](=O)[O-] [Nifedipine] | decreased the activity of cardiomyocytes at a concentration higher than ETPC |  |  | 
23 | CCOC(=O)C1=C(C)NC(C)=C(C(=O)OC)C1c1cccc([N+](=O)[O-])c1 (stereo not drawn) [Nitrendipine] | decreased the activity of cardiomyocytes at a concentration higher than ETPC |  |  | Concentration at which arrhythmia-like waveforms were observed [3]: 331.1 times of the ETPC
24 | Cc1nccn1CC1CCc2c(c3ccccc3n2C)C1=O (stereo not drawn) [Ondansetron] | decreased the activity of cardiomyocytes at a concentration higher than ETPC | decrease BPM | caused arrhythmia-like waveforms | Concentration at which arrhythmia-like waveforms were observed [3]: 81 % of the ETPC
25 | O=c1[nH]c2ccccc2n1C1CCN(CCCC(c2ccc(F)cc2)c2ccc(F)cc2)CC1 [Pimozide] | decreased the activity of cardiomyocytes at a concentration higher than ETPC | decrease BPM | caused arrhythmia-like waveforms | 
26 | C=C[C@H]1C[N@@]2CC[C@H]1C[C@@H]2[C@@H](O)c1ccnc2ccc(OC)cc12 [Quinidine] | decreased cell activity at concentrations less than ETPC | BPM decrease at concentrations less than ETPC | induce arrhythmia-like waveforms | FPDc prolongation (in words) [3]: FPDc prolongation at concentrations lower than ETPC
27 | COc1ccccc1OCC(O)CN1CCN(CC(=O)Nc2c(C)cccc2C)CC1 (stereo not drawn) [Ranolazine] |  |  |  | Concentration at which FPDc prolongation was observed [3]: 51 % of the ETPC; Concentration at which arrhythmia-like waveforms were observed [3]: 15.4 times of the ETPC
28 | Cc1nc2n(c(=O)c1CCN1CCC(c3noc4cc(F)ccc34)CC1)CCCC2 [Risperidone] | decreased the activity of cardiomyocytes at a concentration higher than ETPC | decrease BPM | caused arrhythmia-like waveforms | Concentration at which arrhythmia-like waveforms were observed [3]: 555.6 times of the ETPC; Predicted risk, LR model of Blinova et al [4]: low-risk
29 | CC(C)NCC(O)c1ccc(NS(C)(=O)=O)cc1 (stereo not drawn) [Sotalol] |  | BPM decrease at concentrations less than ETPC | induce arrhythmia-like waveforms | FPDc prolongation (in words) [3]: FPDc prolongation at concentrations lower than ETPC
30 | CC/C(=C(\c1ccccc1)c1ccc(OCCN(C)C)cc1)c1ccccc1 [Tamoxifen] | decreased the activity of cardiomyocytes at a concentration higher than ETPC | BPM was decreased |  | Concentration at which arrhythmia-like waveforms were observed [3]: 142.9 times of the ETPC
31 | CC(C)(C)c1ccc(C(O)CCCN2CCC(C(O)(c3ccccc3)c3ccccc3)CC2)cc1 (stereo not drawn) [Terfenadine] | decreased the activity of cardiomyocytes at a concentration higher than ETPC | decrease BPM |  | 
32 | COc1cc2c(Nc3ccc(Br)cc3F)ncnc2cc1OCC1CCN(C)CC1 [Vandetanib] |  | BPM decrease at concentrations less than ETPC | induce arrhythmia-like waveforms | FPDc prolongation (in words) [3]: FPDc prolongation at concentrations higher than ETPC
33 | COc1ccc(CCN(C)CCCC(C#N)(c2ccc(OC)c(OC)c2)C(C)C)cc1OC (stereo not drawn) [Verapamil] | decreased the activity of cardiomyocytes at a concentration higher than ETPC |  |  | 
